Reference: article PMC11755176 (ACS Omega, 2025)

Key:
[1] = test system: nonsmall cell lung cancer cells (A549); experiment: MTT cytotoxicity assay, A549; assay type: cell-based; details: for IC50: Homo sapiens, A549, 72 h, read-out: IC50 A549; for IC50 A549: MTT assay, 72 h incubation, mean ± SD of three independent experiments
Method in brief: (§1)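 Cells kept in DMEM with 10% FBS and 1% penicillin-streptomycin at 37 °C, 5% CO2. Seeding: A549 5 × 10^3, HeLa 1 × 10^3, Vero 2 × 10^3 cells/well. After 16−18 h, medium replaced with graded compound concentrations for 72 h. MTT 0.5 mg/mL for 3 h; formazan dissolved in DMSO; A570 (reference 630 nm). IC50 by nonlinear regression; doxorubicin positive control.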

A549 cells = experiment: Apoptosis analysis; assay type: cell-based; details: compared to untreated, Figure 4A,B
[2] = test system: human cervical carcinoma cells (HeLa); experiment: MTT cytotoxicity assay, HeLa; assay type: cell-based; details: 72 h incubation, mean ± SD of three independent experiments
Method in brief: as §1

[3] = test system: NCI-H187 cancer cell line; details: previously reported; cited from earlier work
[4] = test system: HCT 116 colorectal cancer cells; details: cited from earlier work
HeLa cells = experiment: Apoptosis analysis; assay type: cell-based, human; details: both tested concentrations, Figure 4C,D
Vero cells = experiment: MTT cytotoxicity assay, Vero; assay type: cell-based; details: 72 h incubation, mean ± SD of three independent experiments
Method in brief: as §1

Structure (SMILES)	IC50 [1] [µM]	IC50 HeLa [2]	IC50 A549 [1]	further results
COc1cccc2c1C(=O)c1c(O)c3c(c(O)c1C2=O)C[C@@](O)(C(=O)CO)C[C@@H]3O[C@H]1C[C@H](N)[C@H](O)[C@H](C)O1 [doxorubicin, reference compound]	0.04			
O=C1C[C@@H](c2ccccc2)Oc2c(Cc3ccccc3O)c(O)c(Cc3ccccc3O)c(O)c21 [Compound 7, dichamanetin]	14.9 ± 0.6	inactive		apoptosis induction (in words) (A549 cells): moderate level of apoptosis
O=C1C[C@@H](c2ccccc2)Oc2cc(O)cc(O)c21 [Compound 4, pinocembrin]			inactive	IC50 NCI-H187 [3]: inactive; cytotoxic activity (in words) [4]: exhibit cytotoxic activity; apoptosis induction (in words) (HeLa cells): increased apoptotic cells in a dose-dependent manner
O=C1C[C@@H](c2ccccc2)Oc2cc(O)c(Cc3ccccc3O)c(O)c21 [Compound 5, isochamanetin]		inactive	inactive	IC50 Vero (Vero cells): inactive
